In ChEMBL document CHEMBL3046200, “5-(2,6-difluorobenzyl)oxymethyl-5-methyl-3-(3-methylthiophen-2-yl)- 1,2-isoxazoline as a useful rice herbicide” (J Agric Food Chem, 2005):
In brackets after ≈: the same amount, converted by molar mass. Activity calls are given as the source filed them. The rule behind the calls is not given here.

Experiments:
Ludwigia prostrata [1] = assay: Herbicidal activity against Ludwigia prostrata assessed as visual damage 125 g/ha measured after 3 weeks; format: functional, organism-based
Method in brief: (§1)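 Flooded greenhouse pot test with soil of 1.5% total carbon, pH 5.6. Eight annual weed species sown at 0.5–1.0 cm in one pot, under 3 cm water at 28–33 °C day and 20–26 °C night. Compound in acetone/water (50/50 v/v) added gently to the water surface at the stated rate 5 days after transplanting.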

Ludwigia prostrata [2] = assay: Herbicidal activity against Ludwigia prostrata assessed as visual damage 250 g/ha measured after 3 weeks; format: functional, organism-based; method in brief: as §1
Ludwigia prostrata [3] = assay: Herbicidal activity against Ludwigia prostrata assessed as visual damage 500 g/ha measured after 3 weeks; format: functional, organism-based; method in brief: as §1
Ludwigia prostrata [4] = assay: Herbicidal activity against Ludwigia prostrata assessed as visual damage 1000 g/ha measured after 3 weeks; format: functional, organism-based; method in brief: as §1
Cyperus difformis [5] = assay: Herbicidal activity against Cyperus difformis assessed as visual damage 62.5 g/ha measured after 3 weeks; format: functional, organism-based; method in brief: as §1
Cyperus difformis [6] = assay: Herbicidal activity against Cyperus difformis assessed as visual damage 125 g/ha measured after 3 weeks; format: functional, organism-based; method in brief: as §1
Cyperus difformis [7] = assay: Herbicidal activity against Cyperus difformis assessed as visual damage 250 g/ha measured after 3 weeks; format: functional, organism-based; method in brief: as §1
Cyperus difformis [8] = assay: Herbicidal activity against Cyperus difformis assessed as visual damage 500 g/ha measured after 3 weeks; format: functional, organism-based; method in brief: as §1
Cyperus difformis [9] = assay: Herbicidal activity against Cyperus difformis assessed as visual damage 1000 g/ha measured after 3 weeks; format: functional, organism-based; method in brief: as §1
Murdannia keisak [10] = assay: Herbicidal activity against Murdannia keisak assessed as visual damage 62.5 g/ha measured after 3 weeks; format: functional, organism-based; method in brief: as §1
Murdannia keisak [11] = assay: Herbicidal activity against Murdannia keisak assessed as visual damage 125 g/ha measured after 3 weeks; format: functional, organism-based; method in brief: as §1
Murdannia keisak [12] = assay: Herbicidal activity against Murdannia keisak assessed as visual damage 250 g/ha measured after 3 weeks; format: functional, organism-based; method in brief: as §1
Rotala indica [13] = assay: Herbicidal activity against Rotala indica assessed as visual damage 125 g/ha measured after 3 weeks; format: functional, organism-based; method in brief: as §1
Rotala indica [14] = assay: Herbicidal activity against Rotala indica assessed as visual damage 250 g/ha measured after 3 weeks; format: functional, organism-based; method in brief: as §1
Rotala indica [15] = assay: Herbicidal activity against Rotala indica assessed as visual damage 500 g/ha measured after 3 weeks; format: functional, organism-based; method in brief: as §1
Rotala indica [16] = assay: Herbicidal activity against Rotala indica assessed as visual damage 1000 g/ha measured after 3 weeks; format: functional, organism-based; method in brief: as §1
Pontederia vaginalis [17] = assay: Herbicidal activity against Monochoria vaginalis assessed as visual damage 125 g/ha measured after 3 weeks; format: functional, organism-based; method in brief: as §1
Pontederia vaginalis [18] = assay: Herbicidal activity against Monochoria vaginalis assessed as visual damage 250 g/ha measured after 3 weeks; format: functional, organism-based; method in brief: as §1
Pontederia vaginalis [19] = assay: Herbicidal activity against Monochoria vaginalis assessed as visual damage 500 g/ha measured after 3 weeks; format: functional, organism-based; method in brief: as §1
Pontederia vaginalis [20] = assay: Herbicidal activity against Monochoria vaginalis assessed as visual damage 1000 g/ha measured after 3 weeks; format: functional, organism-based; method in brief: as §1
[21] = tested on: Schoenoplectiella juncoides; assay: Herbicidal activity against Schoenoplectiella juncoides assessed as visual damage 62.5 g/ha measured after 3 weeks; format: functional, organism-based; method in brief: as §1
[22] = tested on: Schoenoplectiella juncoides; assay: Herbicidal activity against Schoenoplectiella juncoides assessed as visual damage 125 g/ha measured after 3 weeks; format: functional, organism-based; method in brief: as §1
[23] = tested on: Schoenoplectiella juncoides; assay: Herbicidal activity against Schoenoplectiella juncoides assessed as visual damage 250 g/ha measured after 3 weeks; format: functional, organism-based; method in brief: as §1
Echinochloa oryzicola [24] = assay: Herbicidal activity against Echinochloa oryzicola assessed as visual damage 125 g/ha measured after 3 weeks; format: functional, organism-based; method in brief: as §1
Echinochloa oryzicola [25] = assay: Herbicidal activity against Echinochloa oryzicola assessed as visual damage 250 g/ha measured after 3 weeks; format: functional, organism-based; method in brief: as §1
Echinochloa oryzicola [26] = assay: Herbicidal activity against Echinochloa oryzicola assessed as visual damage 500 g/ha measured after 3 weeks; format: functional, organism-based; method in brief: as §1
Echinochloa oryzicola [27] = assay: Herbicidal activity against Echinochloa oryzicola assessed as visual damage 1000 g/ha measured after 3 weeks; format: functional, organism-based; method in brief: as §1
Oryza sativa [28] = assay: Toxicity in transplanted Oryza sativa (rice) assessed as visual damage 62.5 g/ha measured after 5 days after transplanting; format: organism-based; settings: in vivo, 120 h
Method in brief: (§2)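 Transplanted rice grown in flooded greenhouse pots (3 cm water; 28–33 °C day, 20–26 °C night; soil 1.5% total carbon, pH 5.6). Compound in acetone/water (50/50 v/v) applied to the water surface at the stated rate 5 days after transplanting. Injury scored visually on a 0–100 scale.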

Oryza sativa [29] = assay: Toxicity in transplanted Oryza sativa (rice) assessed as visual damage 125 g/ha measured after 5 days after transplanting; format: organism-based; settings: in vivo, 120 h; method in brief: as §2
Oryza sativa [30] = assay: Toxicity in transplanted Oryza sativa (rice) assessed as visual damage 250 g/ha measured after 5 days after transplanting; format: organism-based; settings: in vivo, 120 h; method in brief: as §2
Oryza sativa [31] = assay: Toxicity in transplanted Oryza sativa (rice) assessed as visual damage 500 g/ha measured after 5 days after transplanting; format: organism-based; settings: in vivo, 120 h; method in brief: as §2
Oryza sativa [32] = assay: Toxicity in transplanted Oryza sativa (rice) assessed as visual damage 1000 g/ha measured after 5 days after transplanting; format: organism-based; settings: in vivo, 120 h; method in brief: as §2
[33] = Genotoxicity in Cricetulus griseus lung fibroblast assessed as mutation; format: toxicity, cell-based; settings: chinese hamster
Method in brief: (§3)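 CHL (Chinese hamster lung fibroblast) cells kept in minimum essential medium with 5% fetal bovine serum. Harvested with 0.2% trypsin, seeded onto 50-mm dishes, and grown at 37 °C in humidified 5% CO₂/95% air.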

[34] = Genotoxicity inCricetulus griseus lung fibroblast assessed as chromosome aberration; format: toxicity, cell-based, Cricetulus griseus; settings: chinese hamster; method in brief: as §3
[35] = Aquatic toxicity in Oryzias latipes (Japanese medaka); format: organism-based; settings: in vivo, other: aquatic exposure
Method in brief: (§4)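 Aquatic acute toxicity, given as LC50 in mg/L of test water.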

[36] = Aquatic toxicity in Daphnia magna; format: organism-based; settings: in vivo, other: aquatic exposure; method in brief: as §4
[37] = Acute toxicity in Mus musculus (mouse); format: organism-based; settings: in vivo
Method in brief: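 Acute toxicity in mice, given as LD50 in mg/kg.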

Echinochloa crus-galli [38] = assay: Herbicidal activity against 4 leaf stage Echinochloa crus-galli (barnyard grass) (barnyardgrass) at 250 g/ha; format: functional, organism-based
Echinochloa crus-galli [39] = assay: Herbicidal activity against 2 to 3 leaf stage Echinochloa crus-galli (barnyard grass) (barnyardgrass) at 62.5 g/ha; format: functional, organism-based
Ludwigia prostrata [40] = assay: Herbicidal activity against Ludwigia prostrata assessed as visual damage 62.5 g/ha measured after 3 weeks; format: functional, organism-based; method in brief: as §1

SMILES: Cc1ccsc1C1=NOC(C)(COCc2c(F)cccc2F)C1 (stereo not given)
- Activity (Ludwigia prostrata [1]): Active
- Activity (Ludwigia prostrata [2]): Active
- Activity (Ludwigia prostrata [3]): Active
- Activity (Ludwigia prostrata [4]): Active
- Activity (Cyperus difformis [5]): Active
- Activity (Cyperus difformis [6]): Active
- Activity (Cyperus difformis [7]): Active
- Activity (Cyperus difformis [8]): Active
- Activity (Cyperus difformis [9]): Active
- Activity (Murdannia keisak [10]): inactive
- Activity (Murdannia keisak [11]): inactive
- Activity (Murdannia keisak [12]): inactive
- Activity (Rotala indica [13]): Active
- Activity (Rotala indica [14]): Active
- Activity (Rotala indica [15]): Active
- Activity (Rotala indica [16]): Active
- Activity (Pontederia vaginalis [17]): Active
- Activity (Pontederia vaginalis [18]): Active
- Activity (Pontederia vaginalis [19]): Active
- Activity (Pontederia vaginalis [20]): Active
- Activity [21]: inactive
- Activity [22]: inactive
- Activity [23]: inactive
- Activity (Echinochloa oryzicola [24]): Active
- Activity (Echinochloa oryzicola [25]): Active
- Activity (Echinochloa oryzicola [26]): Active
- Activity (Echinochloa oryzicola [27]): Active
- Activity (Oryza sativa [28]): Non-toxic
- Activity (Oryza sativa [29]): Non-toxic
- Activity (Oryza sativa [30]): Non-toxic
- Activity (Oryza sativa [31]): Non-toxic
- Activity (Oryza sativa [32]): Non-toxic
- Activity [33]: Non-toxic
- Activity [34]: Non-toxic
- LC50 [35]: 1.9 µg/mL (≈ 5.63 µM)
- LC50 [36]: 2.7 µg/mL (≈ 8 µM)
- LD50 [37]: 5000 mg/kg
- Activity (Echinochloa crus-galli [38]): Active
- Activity (Echinochloa crus-galli [39]): Active
- Activity (Ludwigia prostrata [40]): Active
